Rows were chosen to be rich in hits. Some 3.8% of all compounds tested hit in one or more screens of this group.
KCNQ1 inh: blocks the human KCNQ1 potassium channel. P51787. B-score at 10 µM. AID 2642. CHO-K1 KCNQ1, FluxOR thallium flux fluorescence; hits give high values. 1.3% of 310,000 active;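 active means compounds whose thallium flux B-score, printed positive for inhibition, exceeds three library SD while starting fluorescence stays within three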;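 further: channel opened by potassium depolarization with thallium stimulus after 20 min compound exposure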
KCNK9 block: blocks the human KCNK9 two-pore domain potassium channel; Q9NPC2; AID 488922; HEK293 KCNK9, FluxOR thallium flux fluorescence; hits give low values; 1.2% of 310,000 active; B-score at 10 µM;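 active means ratio B-score over 3 SD below the library mean, with starting fluorescence within 5 SD of its mean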;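 further: negative B-score means less thallium flux so channel inhibition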
KCNK3 block: human KCNK3 channel inhibition, primary screen; O14649; CHO-KCNK3 thallium flux, FluxOR fluorescence; hits give low values; B-score at 10 µM; 0.84% of 340,000 active; AID 602410;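 active means B-score under library mean minus 4 SD, starting fluorescence ratio at most library mean plus 5 SD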;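 further: more negative B-score means stronger inhibition of thallium flux through KCNK3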
hERG protect: shields human hERG channel from block by proarrhythmic agents | Q12809 | CHO-hERG, FluxOR thallium flux, dofetilide IC70 present | activation (rescue from dofetilide block), less the hit threshold, % at 10 µM | 0.51% of 310,000 active;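 active means activation above the mean of controls blocked by dofetilide plus 5 SD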;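 further: thallium influx through hERG after potassium depolarization seen as dye fluorescence rise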
Kir21 inh: blocks the mouse Kir2.1 inward-rectifier potassium channel | P35561 | HEK293-Kir2.1, FluxOR thallium flux fluorescence; hits give low values | B-score at 10 µM | 0.85% of 310,000 active | AID 1672;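 active means fluorescence ratio B-score at or below minus 3 SD of library scores, with starting-brightness B-score within 2 SD, cut at about -4.2 in these data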;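 further: channel flux triggered by added potassium and thallium sulfate stimulus; B-score of peak minus minimum fluorescence over baseline after thallium stimulus; more negative B-score means stronger Kir2.1 block with less thallium influx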
Target sequence (P35561 whole entry, looked up): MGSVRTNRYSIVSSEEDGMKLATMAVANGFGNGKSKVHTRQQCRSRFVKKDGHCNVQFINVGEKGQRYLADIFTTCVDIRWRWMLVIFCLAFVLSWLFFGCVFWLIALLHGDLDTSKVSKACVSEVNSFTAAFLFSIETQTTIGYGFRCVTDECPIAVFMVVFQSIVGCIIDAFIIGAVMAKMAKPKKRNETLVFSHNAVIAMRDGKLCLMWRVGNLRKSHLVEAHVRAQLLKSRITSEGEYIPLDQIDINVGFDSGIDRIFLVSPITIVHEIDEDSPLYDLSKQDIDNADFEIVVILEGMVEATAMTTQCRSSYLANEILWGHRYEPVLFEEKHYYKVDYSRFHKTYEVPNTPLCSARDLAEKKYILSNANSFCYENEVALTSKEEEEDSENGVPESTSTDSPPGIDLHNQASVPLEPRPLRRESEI
KCNQ1 pot: potentiators or activators of human KCNQ1 potassium channel; P51787; CHO-K1 KCNQ1, thallium flux FluxOR fluorescence; hits give high values; B-score at 10 µM; 0.35% of 310,000 active; AID 2648;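 active means fluorescence ratio B-score, a plate-corrected score, at least three library SD, with initial intensity B-score within 5 SD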
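Material: CHO-K1 cells stably expressing KCNQ1. Medium: assay buffer for compound exposure, DMSO matched across wells. Reagent: K+/Tl+ depolarizing stimulus. Compound dosing: single-concentration screen. Times: 37 °C overnight plating, 90-min dark dye load, 20-min compound pretreatment. Technique: FluxOR Tl+ flux fluorescence.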
Active calls of the source: *; i = inactive; . = no result given.

SMILES	KCNQ1 inh	KCNK9 block	KCNK3 block	hERG protect	Kir21 inh	KCNQ1 pot
Cc1c(C(=O)NCC2COc3ccccc3O2)oc2ccc(S(=O)(=O)N(C)C3CCCCC3)cc12 (centres undefined)	6*	i	i	-12.2	0.76	i
O=C(/C=C/c1ccccc1)Nc1cccc(C(=O)NC2CC2)c1	.	.	i	.	.	.
O=C(NCCO)N1c2ccccc2Sc2ccccc21	i	i	i	-3.0	-0.01	i
c1ccc(CCNCCOc2ccccc2)cc1	i	i	i	-7.8	-1.09	i
CCCn1c2c(c(O)c(C(=O)Nc3nc(C)cs3)c1=O)CCCC2	i	i	.	-14.8	-4.26	i
COc1ccccc1NC(=O)CN1CCC(C(=O)c2ccc(F)cc2)CC1	i	i	i	-16.0	-0.43	i
CCCn1c(=O)c(C(=O)NCc2ccc3c(c2)OCO3)c(O)c2ccccc21	8*	i	i	-4.5	0.09	i
C[C@H](CO)N1C[C@H](C)[C@@H](CN(C)S(C)(=O)=O)Oc2ccc(NS(=O)(=O)c3ccccc3)cc2C1=O	.	.	i	.	.	.
Cc1ccc(CNCC(O)(c2ccc(F)cc2)c2ccc(F)cc2)cc1	i	i	i	-15.5	-4.13	i
CCc1ccc2c(CN3CCN(Cc4ccccc4)CC3)cc(=O)oc2c1	i	i	i	-17.5	-5.19*	i
CC1(C)NC(=O)N(CCC(=O)Nc2cc(C(F)(F)F)ccc2Cl)C1=O	.	.	i	.	.	.
NC(=O)CC(NC(=O)Cc1cccc2ccccc12)c1ccc(NCc2ccc(F)c(F)c2)c([N+](=O)[O-])c1 (centres undefined)	i	i	i	-7.2	-0.53	i
CCC(C(=O)NCCCN(CC)Cc1ccccc1)n1nc(C)c2sc3ccccc3c2c1=O (centres undefined)	i	i	i	-7.6	-9.54*	i
Cc1c(C(=O)N2CCN(c3ccccc3)CC2)oc2c(Cl)cccc12	.	.	-9.93*	.	.	.
COc1ccccc1N(Cc1ccccc1)S(=O)(=O)c1cccc(C(=O)Nc2ccc(C)cn2)c1	6*	i	i	-18.0	-0.91	i
CCC1(c2ccccc2)NC(=O)N(CC(=O)N2CC(=O)Nc3ccccc32)C1=O (centres undefined)	.	.	i	.	.	.
Cc1ccc(CN2CCCN(Cc3ccc(F)cc3Cl)S2(=O)=O)cc1	i	i	i	-5.2	0.96	i
OC(CNCc1ccc(F)cc1)(c1ccccc1)c1ccc(F)cc1 (centres undefined)	i	i	i	-8.7	-6.46*	i
O=S(=O)(N1CCOCC1)n1nnc2ccccc21	i	i	i	-1.3	-0.02	i
COc1ccc(C=Nc2ccc3[nH]ncc3c2)c(O)c1	i	i	i	-7.9	-0.99	i
O=C(Nc1ncc(Br)s1)C(Cc1ccccc1)n1cccc1 (centres undefined)	i	i	i	11.1*	-1.54	31*
O=C(O)C(=O)/C(=C\c1ccccc1)c1ccc2ccccc2n1	i	i	i	-11.3	0.88	i
COc1ccc(/C=C/C(=O)NC(=S)NNC(=O)c2cccs2)cc1	i	i	i	16.1*	1.61	i
O=C(N/N=C/c1sc(N2CCOCC2)nc1-c1ccccc1)c1ccc(O)cc1	7*	i	i	-12.2	0.27	i
COc1ccc(/C=C/C(=O)Nc2ccccc2C(=O)O)cc1	i	i	i	31.6*	0.28	i
SMILES	KCNQ1 inh	KCNK9 block	KCNK3 block	hERG protect	Kir21 inh	KCNQ1 pot
O=C(c1ccc(Cl)c(S(=O)(=O)N2CCCCC2)c1)N1CCCC(C(F)(F)F)C1 (centres undefined)	.	.	i	.	.	.
CCOc1ccc2[nH]c(=O)c(CN(Cc3ccco3)Cc3nnnn3Cc3ccccc3)cc2c1	i	i	i	-16.9	0.22	i
S=c1nc(Cc2ccccc2)[nH]c2ccccc12	i	i	i	44.1*	-0.58	48*
CCOc1cccc(-c2c(C(=O)N/N=C(\C)c3ccccn3)nnn2-c2nonc2N)c1	i	-7.02*	i	-14.0	-0.5	i
COC(=O)c1sccc1NC(=O)CSc1ccccc1NS(=O)(=O)c1ccccc1Cl	i	-7.2*	i	-15.0	1.39	i
CCCCC(CC)C(=O)N1CCN(C(=O)c2ccco2)CC1 (centres undefined)	i	i	i	-14.2	0.8	i
Cc1ccc(-c2cc(C(=O)OCC(=O)N(C)c3c(N)n(Cc4ccccc4)c(=O)[nH]c3=O)c3ccccc3n2)o1	i	i	i	-15.3	-0.99	i
O=C(N/N=C/c1cccc(Br)c1)C1CC(=O)N(c2ccccc2)C1 (centres undefined)	i	i	i	-7.1	0.65	i
CC(=O)Nc1ccc(SCC(=O)c2cc(C)n(Cc3cccs3)c2C)cc1	i	i	i	-3.9	1.28	i
COc1ccccc1/C=C/C(=O)OCC(=O)NC1CC1	.	.	i	.	.	.
O=C(OCc1cccc([N+](=O)[O-])c1)c1ccc2ccccc2n1	i	i	i	5.2*	1.59	i
CCc1ccc(CNCc2ccc(F)cc2)cc1	i	i	i	-11.8	-6.91*	i
CCC(CC)NC(=O)c1ccccc1Oc1ccccc1	i	i	i	-7.0	-6.86*	i
COc1ccc(NC(=S)NC(NC(=O)c2cccc3ccccc23)C(Cl)(Cl)Cl)c([N+](=O)[O-])c1 (centres undefined)	i	-6.91*	i	-2.2	0.17	i
O=C(NNc1c2ccccc2nc2ccccc12)c1ccccc1Cl	i	i	i	-3.1	-0.98	9*
O=[N+]([O-])c1ccc(O)c(/C=N\N=C2c3ccccc3-c3ccccc32)c1	7*	i	i	-16.7	0.19	i
Cc1noc(C)c1COC(=O)C1(c2cccc(F)c2)CCCC1	i	i	i	-11.1	-4.34*	i
O=C(NCc1ccco1)c1cc2sccc2n1Cc1ccccc1	i	-6.94*	i	-7.1	-0.47	i
Cc1sc2ncnc(N3CCN(S(=O)(=O)c4ccc(C(C)(C)C)cc4)CC3)c2c1C	.	.	i	.	.	.
COc1ccc(Br)cc1/C=N/N1CCN(Cc2ccccc2Cl)CC1	8*	i	i	-1.2	0.26	i
O=C(O)c1cc(NS(=O)(=O)c2cccc3ccccc23)ccc1O	i	i	i	-2.3	1.44	i
COc1ccc(CCNCC(O)c2ccccc2)cc1 (centres undefined)	i	i	i	-11.9	-4.89*	i
O=C(NCCN1CCN(Cc2ccccc2)CC1)Nc1cc(Cl)cc(Cl)c1	6*	i	i	-24.1	-0.7	i
CCOC(=O)N1CCN(Cc2c(NC(=O)c3ccco3)sc(C)c2C)CC1	i	i	i	-4.2	-0.05	i

Source: PubChem (Johns Hopkins Ion Channel Center)
